The values below come from ChEMBL document CHEMBL2346564, “Synthesis and biological evaluation of nitric oxide releasing derivatives of 6-amino-3-n-butylphthalide as potential antiplatelet agents” (Bioorg Med Chem Lett, 2013).

Values after ≈ are worked out from the molar mass of the structure shown.

Series [1] in a line: Antiplatelet activity in rabbit platelet rich plasma assessed as inhibition of ADP-induced platelet aggregation at 0.1 mM incubated for 5 mins prior to ADP challenge measured after 5 mins by Born's turbidimetric method relative to control. The series is classed as functional. The conditions noted are these: Oryctolagus cuniculus. The essentials:
(§1)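 Rabbit platelet-rich plasma, adjusted with platelet-poor plasma (centrifuged 3000 rpm, 10 min, room temperature) to 400–450 × 10⁹ platelets/L and used within 3 h of blood collection. PRP pre-incubated with vehicle or compound (0.1 mM) for 5 min at 37 °C, then ADP 10 μM added. Maximum aggregation rate recorded over 5 min by Born turbidimetry. Inhibition (%) = 100% − MAR(compound)/MAR(vehicle). Mean ± SD, n = 6.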

The nature of series [2]: Induction of nitric oxide release in phosphate buffer assessed as nitrite level at 0.1 mM measured every 15 mins for 120 mins followed by every 30 mins for 180 mins by Griess assay. The series is classed as physicochemical. The note with it: 100 µM. Put shortly:
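Compound at 0.1 mM in phosphate buffer solution, kept at room temperature for 15–300 min. Sampled every 15 min up to 120 min, then every 30 min. Samples mixed with sulfanilamide and N-(1-naphthyl)ethylenediamine dihydrochloride and held 5–10 min at room temperature in the dark. Absorbance read at 540 nm and converted to nitrite (μmol/L) with a nitrite standard curve. Intra-group variation under 10%.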
For orientation: The Griess reaction detects nitrite, a stable product of nitric oxide.

The nature of series [3]: Aqueous solubility of the compound in normal saline after 5 hrs by UV-spectrophotometric analysis. The note with it: normal saline (aqueous solubility, as described).
The subject of series [4] is Platelet. The series is described as follows: Ratio of compound activity to 3-n-butylphthalide activity for inhibition of ADP-induced platelet aggregation in rabbit platelet rich plasma at 0.1 mM. The series is classed as functional, Oryctolagus cuniculus.
Series [5] is described as follows: Antiplatelet activity in rabbit platelet rich plasma assessed as inhibition of ADP-induced platelet aggregation at 0.1 mM incubated for 5 mins prior to ADP challenge measured after 5 mins by Born's turbidimetric method in presence of hemoglobin relative to control. The series is classed as functional. The note with it: Oryctolagus cuniculus. The essentials:
as §1

The test system of series [6] is Platelet. Briefly: Ratio of compound activity to 6-amino 3-n-butylphthalide activity for inhibition of ADP-induced platelet aggregation in rabbit platelet rich plasma at 0.1 mM. The series is classed as functional, Oryctolagus cuniculus.

By inhibition is commonly meant the drop in the measured response relative to a control, in per cent. As to `CCCCC1OC(=O)c2cc(N)ccc21` (configuration not stated), the inhibition at 100 µM in series [1] is 18.4%.

For `CCCCC1OC(=O)c2cc(NC(=O)CO[N+](=O)[O-])ccc21` (configuration not stated), the inhibition at 100 µM in series [1] is 22.2%. Also, in series [2], the Activity worked out at 3.67 µmol/L.

As a reminder, the solubility is the concentration that dissolves in the medium under given conditions. The low end stands for a poorly soluble substance, the high end for a readily soluble substance. For `CCCCC1OC(=O)c2cc(NC(=O)CCO[N+](=O)[O-])ccc21` (configuration not stated), the concentration in solution in series [3] (solubility at 5 h) was 1180 µM (≈ 380 µg/mL). The inhibition at 100 µM in series [1] was determined as 30.4%; in series [5], 23.1%. The Ratio in the series with Platelet [4] and with Platelet [6] was 2 each time. For the same compound, the Activity in series [2] stood at 12.88 µmol/L.

On to `CCCCC1OC(=O)c2cc(NC(=O)CCCO[N+](=O)[O-])ccc21` (configuration not stated), for which the inhibition at 100 µM in series [1] was 28.6%. In addition, the Activity in series [2] was 7.1 µmol/L.

`CCCCC1OC(=O)c2cc(NC(=O)c3ccccc3OCCO[N+](=O)[O-])ccc21` (configuration not stated): in series [1], the inhibition at 100 µM came out at 15.2%. The Activity in series [2] stood at 1.82 µmol/L.

`CCCCC1OC(=O)c2cc(NC(=O)c3ccc(OCCO[N+](=O)[O-])cc3)ccc21` (configuration not stated): the inhibition at 100 µM in series [1] was found to be 20%. Besides, the Activity in series [2] is 2.21 µmol/L.

For the compound `CCCCC1OC(=O)c2cc(NC(=O)c3cccc(OCCO[N+](=O)[O-])c3)ccc21` (configuration not stated), in series [1], the inhibition at 100 µM was 26.6%. In addition, in series [2], the Activity is 6.82 µmol/L.

In the case of `CCCCC1OC(=O)c2cc(NC(=O)c3ccccc3OCCCO[N+](=O)[O-])ccc21` (configuration not stated), the solubility at 5 h in series [3] was 580 µM (≈ 248 µg/mL). Moreover, in series [1], the inhibition at 100 µM was 16.7%. Besides, the Activity in series [2] amounted to 2.18 µmol/L.

Take `CCCCC1OC(=O)c2cc(NC(=O)c3ccc(OCCCO[N+](=O)[O-])cc3)ccc21` (configuration not stated): the concentration in solution in series [3] (solubility at 5 h) came to 750 µM (≈ 321 µg/mL). In addition, the inhibition at 100 µM in series [1] was 22.8%. Further, the Activity in series [2] came to 3.88 µmol/L.

`CCCCC1OC(=O)c2cc(NC(=O)c3cccc(OCCCO[N+](=O)[O-])c3)ccc21` (configuration not stated) gave a solubility at 5 h in series [3] of 1060 µM (≈ 454 µg/mL). Further, in series [1], the inhibition at 100 µM worked out at 28.8%. Besides, the Activity in series [2] worked out at 7.27 µmol/L.

As for `CCCCC1OC(=O)c2cc(NC(=O)c3ccccc3OCCCCO[N+](=O)[O-])ccc21` (configuration not stated), the inhibition at 100 µM in series [1] was found to be 13.6%.

`CCCCC1OC(=O)c2cc(NC(=O)c3ccc(OCCCCO[N+](=O)[O-])cc3)ccc21` (configuration not stated): the inhibition at 100 µM in series [1] was found to be 18.2%.

On to `CCCCC1OC(=O)c2cc(NC(=O)c3cccc(OCCCCO[N+](=O)[O-])c3)ccc21` (configuration not stated), for which the inhibition at 100 µM in series [1] came to 21.6%.

`CCCCC1OC(=O)c2ccccc21` (racemic) [RAC-3-N-BUTYLPHTHALIDE] registered a solubility at 5 h in series [3] of 540 µM (≈ 103 µg/mL). Moreover, in series [1], the inhibition at 100 µM amounted to 15.7%.

For `Clc1ccccc1CN1CCc2sccc2C1` [TICLOPIDINE], the inhibition at 100 µM in series [1] was found to be 26.4%.
